According to publication PMC2662489 (Biochemical Journal, 2009):
Like-named read-outs stand apart in the source and are kept apart here. Each block holds one compound with its values, some of them ahead of it.

Assays:
MsbA-MIANS [1] = target: T1, MsbA-MIANS (Escherichia coli, UniProt P60752); test: MIANS fluorescence quenching titration of MsbA-MIANS; assay type: binding; conditions: for Concentration-dependent quenching of MIANS fluorescence: titration of MsbA-MIANS with negatively charged drugs
MsbA-MIANS [2] = target: T1, MsbA-MIANS; test: Dual sequential titration of MsbA-MIANS fluorescence quenching; assay type: binding; conditions: for Effect of lipid A pre-binding on ligand binding affinity (in words): ATP at 10 °C, daunorubicin and p[NH]ppA at 23 °C; for Binding affinity of drug after prior binding of nucleotide (in words): ATP bound first, results not shown
Method in brief: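 MIANS-labelled MsbA (100 μg/ml) was prepared by labelling with 10 μM MIANS, quenching with DTE and dialysing. It was held in 100 mM Hepes, 50 mM NaCl, 5 mM MgCl2, 0.05% DM, pH 7.5, at 23 °C, or 10 °C for ATP to prevent hydrolysis. […] Data were fitted to a single-site model for Kd and ΔFmax.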

MsbA [3] = target: T2, MsbA (Escherichia coli, UniProt P60752); test: ATPase activity assay; assay type: biochemical; conditions: ATP 0.05-10 mM, 0.05% DM
Method in brief: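 Purified His-tagged MsbA (~100 μg/ml in 0.05% (w/v) DM) assayed colorimetrically for free Pi liberated from ATP across varied ATP levels. Labelled enzyme was first reacted with 10 μM MIANS for 2 h at 23 °C in the dark. Unreacted MIANS was quenched with 1 mM DTE before the ATPase measurement.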

MsbA [4] = target: T2, MsbA; test: Modulation of the rate of MsbA labelling by MIANS; assay type: biochemical
[5] = 23 °C, MsbA 100 μg/ml in 0.05% DM, single-site fit
[6] = Kd, 23 °C, MsbA 100 μg/ml in 0.05% DM, single-site fit
[7] = 10 °C, MsbA 100 μg/ml in 0.05% DM, ligand alone
[8] = 10 °C, titrated after daunorubicin

T2 sequence (P60752 whole entry): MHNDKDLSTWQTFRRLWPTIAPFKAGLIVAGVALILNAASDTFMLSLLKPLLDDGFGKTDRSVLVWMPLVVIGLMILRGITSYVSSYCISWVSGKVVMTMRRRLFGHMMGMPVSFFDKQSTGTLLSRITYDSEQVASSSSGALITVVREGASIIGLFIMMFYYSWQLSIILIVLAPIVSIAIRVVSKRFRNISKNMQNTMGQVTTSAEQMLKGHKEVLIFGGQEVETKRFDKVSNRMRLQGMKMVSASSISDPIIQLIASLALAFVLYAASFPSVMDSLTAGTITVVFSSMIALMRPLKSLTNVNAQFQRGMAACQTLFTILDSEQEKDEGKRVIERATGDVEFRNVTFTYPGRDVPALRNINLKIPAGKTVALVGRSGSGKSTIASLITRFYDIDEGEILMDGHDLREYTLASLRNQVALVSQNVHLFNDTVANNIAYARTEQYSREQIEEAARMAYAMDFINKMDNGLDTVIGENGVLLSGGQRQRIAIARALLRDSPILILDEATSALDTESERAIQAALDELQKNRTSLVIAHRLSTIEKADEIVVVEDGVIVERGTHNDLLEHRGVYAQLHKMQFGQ
T1 sequence (P60752 whole entry): as above

Concentration-dependent quenching of MIANS fluorescence (MsbA-MIANS [1]): No concentration-dependent quenching
Compound: CC1(C)S[C@@H]2[C@H](NC(=O)[C@H](N)c3ccccc3)C(=O)N2[C@H]1C(=O)O [ampicillin]

Concentration-dependent quenching of MIANS fluorescence (MsbA-MIANS [1]): No concentration-dependent quenching
Compound: O=C(O)c1cn(C2CC2)c2cc(N3CCNCC3)c(F)cc2c1=O [ciprofloxacin]

Concentration-dependent quenching of MIANS fluorescence (MsbA-MIANS [1]): No concentration-dependent quenching
Compound: CCn1cc(C(=O)O)c(=O)c2cc(F)c(N3CCNCC3)cc21 [norfloxacin]

Concentration-dependent quenching of MIANS fluorescence (MsbA-MIANS [1]): No concentration-dependent quenching
Compound: CC1COc2c(N3CCN(C)CC3)c(F)cc3c(=O)c(C(=O)O)cn1c23 (centres unmarked) [ofloxacin]

Kd (MsbA-MIANS [1]; [5]): 470 ± 30 µM | Kd (MsbA-MIANS [2]; 23 °C, titrated after lipid A): 650 ± 80 µM | Maximal quenching (ΔFmax/F0×100) (MsbA-MIANS [2]; 23 °C, titrated after lipid A): 23.2±1.2% | Effect of lipid A pre-binding on ligand binding affinity (in words) (MsbA-MIANS [2]): relatively unaffected
Compound: Nc1ncnc2c1ncn2[C@@H]1O[C@H](COP(=O)(O)OP(=O)(O)NP(=O)(O)O)[C@@H](O)[C@H]1O [p[NH]ppA, adenosine 5′-[β,γ-imido]triphosphate]

More lines, now with the values behind:

Compound: Nc1ncnc2c1ncn2[C@@H]1O[C@H](COP(=O)(O)OP(=O)(O)O)[C@@H](O)[C@H]1O [ADP]
Kd (MsbA-MIANS [1]; [5]): 130 ± 60 µM | Maximal quenching (ΔFmax/F0×100) (MsbA-MIANS [1]; [5]): 8.48±0.4%

Compound: Nc1ncnc2c1ncn2[C@@H]1O[C@H](COP(=O)(O)O)[C@@H](O)[C@H]1O [AMP]
Kd (MsbA-MIANS [1]; [5]): 800 ± 200 µM | Maximal quenching (ΔFmax/F0×100) (MsbA-MIANS [1]; [5]): 7.84±0.80%

Compound: Nc1ncnc2c1ncn2[C@@H]1O[C@H](CO[P@](=O)(O)O[P@](=O)(O)O[P@@](=O)(O)S)[C@@H](O)[C@H]1O [ATP[S], adenosine 5´-[γ-thio]triphosphate]
Kd (MsbA-MIANS [1]; [6]): 1.82 ± 0.29 µM

Compound: Nc1ncnc2c1ncn2[C@@H]1O[C@H](COP(=O)(O)OP(=O)(O)OP(=O)(O)O)[C@@H](O)[C@H]1O [ATP]
Kd (MsbA-MIANS [1]; [7]): 3050 ± 430 µM | Kd for ATP binding relative to that of p[NH]ppA (MsbA-MIANS [1]; ATP at 10 °C versus p[NH]ppA at 23 °C): > 7 fold | Kd (MsbA-MIANS [2]; [8]): 950 ± 230 µM | Maximal quenching (ΔFmax/F0×100) (MsbA-MIANS [2]; [8]): 5.45±0.41% | Kd (MsbA-MIANS [2]; 10 °C, titrated after lipid A): 2030 ± 300 µM | Maximal quenching (ΔFmax/F0×100) (MsbA-MIANS [2]; 10 °C, titrated after lipid A): 12.0±0.78% | Effect of lipid A pre-binding on ligand binding affinity (in words) (MsbA-MIANS [2]): relatively unaffected | Km (MsbA [3]; MIANS-labelled MsbA): 410 ± 40 µM | Km (MsbA [3]; unlabelled MsbA): 520 ± 40 µM

Compound: COc1cccc2c1C(=O)c1c(O)c3c(c(O)c1C2=O)C[C@@](O)(C(C)=O)C[C@@H]3O[C@H]1C[C@H](N)[C@H](O)[C@H](C)O1 [Daunorubicin]
Initial rate of labelling (MsbA [4]): 27.4±2.3 ms^−1 | Labelling efficiency (MsbA [4]): 87.2±1.3% | Initial rate of labelling (MsbA [4]; listed as daunorubicin): the most | Maximal quenching (ΔFmax/F0×100) (MsbA-MIANS [1]; [5]): highest quenching | Kd (MsbA-MIANS [1]; 23 °C, MsbA reconstituted into egg PC proteoliposomes): essentially the same | Kd (MsbA-MIANS [1]; Kd, 10 °C, MsbA 100 μg/ml in 0.05% DM, ligand alone): 2.97 ± 0.23 µM | Kd (MsbA-MIANS [1]; [6]): 4.6 ± 0.2 µM | Kd (MsbA-MIANS [1]; Kd, 23 °C, MsbA reconstituted into egg PC proteoliposomes): 4.3 ± 0.79 µM | Reduction in binding affinity after pre-binding of lipid A (MsbA-MIANS [2]; 10 °C): ~2 fold | Effect of lipid A pre-binding on ligand binding affinity (in words) (MsbA-MIANS [2]): did not affect | Binding affinity of drug after prior binding of nucleotide (in words) (MsbA-MIANS [2]): reduced | Kd (MsbA-MIANS [2]; Kd, 10 °C, titrated after ATP): 9.59 ± 0.39 µM | Kd (MsbA-MIANS [2]; Kd, 10 °C, titrated after lipid A): 5.03 ± 0.11 µM | Kd (MsbA-MIANS [2]; Kd, 23 °C, titrated after lipid A): 4.42 ± 0.33 µM

Compound: O=c1c(O)c(-c2ccc(O)c(O)c2)oc2cc(O)cc(O)c12 [Quercetin]
Initial rate of labelling (MsbA [4]): 85.0±3.1 ms^−1 | Labelling efficiency (MsbA [4]): 78.8±1.0% | Kd (MsbA-MIANS [1]; [6]): 8.56 ± 0.79 µM

Compound: CC(C)[C@@H]1NC(=O)[C@H](C)OC(=O)[C@@H](C(C)C)NC(=O)[C@@H](C(C)C)OC(=O)[C@H](C(C)C)NC(=O)[C@H](C)OC(=O)[C@@H](C(C)C)NC(=O)[C@@H](C(C)C)OC(=O)[C@H](C(C)C)NC(=O)[C@H](C)OC(=O)[C@@H](C(C)C)NC(=O)[C@@H](C(C)C)OC1=O [Valinomycin]
Initial rate of labelling (MsbA [4]): 66.8±3.4 ms^−1 | Labelling efficiency (MsbA [4]): 101±3.2% | Kd (MsbA-MIANS [1]): 0.35 ± 0.04 µM

Compound: COc1ccc(CCN(C)CCCC(C#N)(c2ccc(OC)c(OC)c2)C(C)C)cc1OC (centres unmarked) [Verapamil]
Initial rate of labelling (MsbA [4]): 71.0±2.6 ms^−1 | Labelling efficiency (MsbA [4]): 82.2±3.6% | Kd (MsbA-MIANS [1]; [6]): 1.26 ± 0.09 µM

Compound: CC[C@]1(O)C[C@@H]2CN(CCc3c([nH]c4ccccc34)[C@@](C(=O)OC)(c3cc4c(cc3OC)N(C)[C@H]3[C@@](O)(C(=O)OC)[C@H](OC(C)=O)[C@]5(CC)C=CCN6CC[C@]43[C@@H]65)C2)C1 [Vinblastine]
Initial rate of labelling (MsbA [4]): 182±3.4 ms^−1 | Labelling efficiency (MsbA [4]): 105±4.5% | Initial rate of labelling (MsbA [4]; listed as vinblastine): affected the least | Kd (MsbA-MIANS [1]; [6]): 1.2 ± 0.14 µM | Binding affinity of drug after prior binding of nucleotide (in words) (MsbA-MIANS [2]): reduced

Compound: Lipid A
Labelling efficiency (MsbA [4]; 23 °C, MIANS:MsbA stoichiometry after 2000 s, drug at ~5-fold its Kd (2-40 μM)): 118±9.2% | Maximal quenching (ΔFmax/F0×100) (MsbA-MIANS [1]; [7]): 6.02±0.11% | Increase of ΔFmax for quenching when daunorubicin was bound first (MsbA-MIANS [2]): 2 fold | Reduction of binding affinity when ATP was pre-bound (MsbA-MIANS [2]; 10 °C): ~8 fold | Maximal quenching (ΔFmax/F0×100) (MsbA-MIANS [2]; 10 °C, titrated after ATP): 17.7±1.0% | Maximal quenching (ΔFmax/F0×100) (MsbA-MIANS [2]; [8]): 7.31±0.50% | Reduction of binding affinity when p[NH]ppA was pre-bound (MsbA-MIANS [2]; 23 °C): ~3 fold | Maximal quenching (ΔFmax/F0×100) (MsbA-MIANS [2]; 23 °C, titrated after daunorubicin): 15.7±1.4% | Maximal quenching (ΔFmax/F0×100) (MsbA-MIANS [2]; 23 °C, titrated after p[NH]ppA): 10.9±1.2%
